Results reported in ChEMBL document CHEMBL5303300, “EUbOPEN Chemogenomics Library - Multiplex” (2023).
Several values for one entry are separate records, joined by “and”; a condition that tells them apart may be missing. Equal values may be shown once.

Test system: U2OS
Assay: Multiplex assay against U2OS
Assay type: toxicity, cell-based
Details: human, number of replicates 2
Procedure, shortened: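 With compound added, live cells were imaged on a CQ1 microscope at 37°C and 5% CO2; staining with Hoechst33342, BioTracker Green Microtubule Cytoskeleton Dye, MitoTracker Red and Annexin V Alexa Fluor 680 had been done at seeding. The CellPathfinder machine-learning gating scheme split cells into Hoechst high-intensity objects or normal cells, normal cells into healthy, pyknosed or fragmented nuclei, and pyknosed cells into mitotic or apoptotic. The tubulin, mitochondrial-mass and membrane-permeability phenotypes are per cents of healthy-nucleus cells.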

[1] = 12 h, 1 µM, compound concentration 1 uM
[2] = 12 h, 10 µM, compound concentration 10 uM
[3] = 24 h, 1 µM, compound concentration 1 uM
[4] = 24 h, 10 µM, compound concentration 10 uM
[5] = 48 h, 1 µM, compound concentration 1 uM
[6] = 48 h, 10 µM, compound concentration 10 uM

Cc1cc(NC(=O)c2cccc(NC(=O)/C=C/CN(C)C)c2)ccc1Nc1nccc(-c2cccnc2)n1
Population Apoptotic (%) [1]: 100% and 77% | Population Healthy Nuclei (%) [1]: 55% and 82% | Population Hoechst High Intensity Objects (%) [1]: 0% | Population Membrane Permeable-Phenotype (%) [1]: 0% | Population Mitochondria Different-Phenotype (%) [1]: 4% and 0% | Population Mitotic Cells (%) [1]: 0% and 22% | Population Normal (%) [1]: 100% | Population Pyknosed Nuclei (%) [1]: 4% and 12% | Population Tubulin-Different-Phenotype (%) [1]: 70% and 87% | Population Apoptotic (%) [2]: 75% | Population Fragmented Nuclei (%) [2]: 9% and 3% | Population Healthy Nuclei (%) [2]: 61% and 65% | Population Hoechst High Intensity Objects (%) [2]: 0% | Population Membrane Permeable-Phenotype (%) [2]: 15% and 21% | Population Mitochondria Different-Phenotype (%) [2]: 23% and 18% | Population Mitotic Cells (%) [2]: 25% and 24% | Population Normal (%) [2]: 100% | Population Pyknosed Nuclei (%) [2]: 28% and 31% | Population Tubulin-Different-Phenotype (%) [2]: 76% and 43% | Population Apoptotic (%) [3]: 33% and 86% | Population Healthy Nuclei (%) [3]: 60% and 83% | Population Hoechst High Intensity Objects (%) [3]: 0% | Population Membrane Permeable-Phenotype (%) [3]: 3% and 1% | Population Mitochondria Different-Phenotype (%) [3]: 3% and 0% | Population Normal (%) [3]: 100% | Population Pyknosed Nuclei (%) [3]: 6% and 9% | Population Tubulin-Different-Phenotype (%) [3]: 66% and 90% | Population Apoptotic (%) [4]: 92% and 85% | Population Fragmented Nuclei (%) [4]: 15% and 10% | Population Healthy Nuclei (%) [4]: 26% and 35% | Population Hoechst High Intensity Objects (%) [4]: 4% and 1% | Population Membrane Permeable-Phenotype (%) [4]: 41% and 23% | Population Mitochondria Different-Phenotype (%) [4]: 41% and 38% | Population Mitotic Cells (%) [4]: 7% and 14% | Population Normal (%) [4]: 95% and 98% | Population Pyknosed Nuclei (%) [4]: 58% and 53% | Population Tubulin-Different-Phenotype (%) [4]: 91% and 61% | Population Apoptotic (%) [5]: 37% and 75% | Population Fragmented Nuclei (%) [5]: 18% and 6% | Population Healthy Nuclei (%) [5]: 69% and 86% | Population Hoechst High Intensity Objects (%) [5]: 0% | Population Membrane Permeable-Phenotype (%) [5]: 4% and 1% | Population Mitochondria Different-Phenotype (%) [5]: 2% and 1% | Population Mitotic Cells (%) [5]: 62% and 24% | Population Normal (%) [5]: 100% | Population Pyknosed Nuclei (%) [5]: 12% and 7% | Population Tubulin-Different-Phenotype (%) [5]: 68% and 91% | Population Apoptotic (%) [6]: 96% and 95% | Population Healthy Nuclei (%) [6]: 11% and 9% | Population Hoechst High Intensity Objects (%) [6]: 10% and 2% | Population Membrane Permeable-Phenotype (%) [6]: 100% and 92% | Population Mitochondria Different-Phenotype (%) [6]: 100% and 53% | Population Mitotic Cells (%) [6]: 3% and 4% | Population Normal (%) [6]: 89% and 97% | Population Pyknosed Nuclei (%) [6]: 67% and 84% | Population Tubulin-Different-Phenotype (%) [6]: 100% and 84%

COc1ncc(-c2cc(-c3ncc(CN4C[C@@H](C)O[C@@H](C)C4)o3)c3cn[nH]c3c2)cc1NS(C)(=O)=O
Population Apoptotic (%) [1]: 66% and 57% | Population Fragmented Nuclei (%) [1]: 3% and 13% | Population Healthy Nuclei (%) [1]: 85% and 69% | Population Hoechst High Intensity Objects (%) [1]: 0% | Population Membrane Permeable-Phenotype (%) [1]: 1% and 0% | Population Mitochondria Different-Phenotype (%) [1]: 0% | Population Mitotic Cells (%) [1]: 33% and 42% | Population Normal (%) [1]: 99% and 100% | Population Pyknosed Nuclei (%) [1]: 11% and 16% | Population Tubulin-Different-Phenotype (%) [1]: 84% and 43% | Population Apoptotic (%) [2]: 50% and 64% | Population Healthy Nuclei (%) [2]: 68% and 77% | Population Hoechst High Intensity Objects (%) [2]: 0% | Population Membrane Permeable-Phenotype (%) [2]: 12% and 10% | Population Mitochondria Different-Phenotype (%) [2]: 0% and 5% | Population Mitotic Cells (%) [2]: 50% and 35% | Population Normal (%) [2]: 100% and 99% | Population Pyknosed Nuclei (%) [2]: 10% and 18% | Population Tubulin-Different-Phenotype (%) [2]: 48% and 45% | Population Apoptotic (%) [3]: 65% and 87% | Population Fragmented Nuclei (%) [3]: 1% and 9% | Population Healthy Nuclei (%) [3]: 87% and 75% | Population Hoechst High Intensity Objects (%) [3]: 0% | Population Membrane Permeable-Phenotype (%) [3]: 1% and 0% | Population Mitochondria Different-Phenotype (%) [3]: 0% | Population Mitotic Cells (%) [3]: 34% and 12% | Population Normal (%) [3]: 99% and 100% | Population Pyknosed Nuclei (%) [3]: 10% and 15% | Population Tubulin-Different-Phenotype (%) [3]: 82% and 47% | Population Apoptotic (%) [4]: 64% and 74% | Population Healthy Nuclei (%) [4]: 49% and 69% | Population Hoechst High Intensity Objects (%) [4]: 0% | Population Membrane Permeable-Phenotype (%) [4]: 0% and 8% | Population Mitochondria Different-Phenotype (%) [4]: 7% and 9% | Population Mitotic Cells (%) [4]: 35% and 25% | Population Normal (%) [4]: 100% | Population Pyknosed Nuclei (%) [4]: 26% and 23% | Population Tubulin-Different-Phenotype (%) [4]: 76% and 49% | Population Apoptotic (%) [5]: 65% and 69% | Population Fragmented Nuclei (%) [5]: 2% and 7% | Population Healthy Nuclei (%) [5]: 87% and 72% | Population Hoechst High Intensity Objects (%) [5]: 0% | Population Membrane Permeable-Phenotype (%) [5]: 1% and 0% | Population Mitochondria Different-Phenotype (%) [5]: 0% | Population Mitotic Cells (%) [5]: 34% and 30% | Population Normal (%) [5]: 99% and 100% | Population Pyknosed Nuclei (%) [5]: 10% and 19% | Population Tubulin-Different-Phenotype (%) [5]: 81% and 43% | Population Apoptotic (%) [6]: 76% and 81% | Population Healthy Nuclei (%) [6]: 55% and 62% | Population Hoechst High Intensity Objects (%) [6]: 0% | Population Membrane Permeable-Phenotype (%) [6]: 7% and 8% | Population Mitochondria Different-Phenotype (%) [6]: 10% and 12% | Population Mitotic Cells (%) [6]: 23% and 18% | Population Normal (%) [6]: 100% | Population Pyknosed Nuclei (%) [6]: 25% and 30% | Population Tubulin-Different-Phenotype (%) [6]: 63% and 50%

CC1(C)C(=O)N([C@H]2CCc3c(O)cccc32)c2nc(Nc3cccc(CN4CCCC4)c3)ncc21
Population Apoptotic (%) [1]: 50% and 79% | Population Healthy Nuclei (%) [1]: 25% and 70% | Population Hoechst High Intensity Objects (%) [1]: 0% | Population Membrane Permeable-Phenotype (%) [1]: 0% and 6% | Population Mitochondria Different-Phenotype (%) [1]: 0% and 17% | Population Mitotic Cells (%) [1]: 50% and 20% | Population Normal (%) [1]: 100% | Population Pyknosed Nuclei (%) [1]: 22% | Population Tubulin-Different-Phenotype (%) [1]: 55% and 51% | Population Apoptotic (%) [2]: 90% and 88% | Population Healthy Nuclei (%) [2]: 28% and 42% | Population Hoechst High Intensity Objects (%) [2]: 0% and 2% | Population Membrane Permeable-Phenotype (%) [2]: 62% and 26% | Population Mitochondria Different-Phenotype (%) [2]: 50% and 59% | Population Mitotic Cells (%) [2]: 9% and 11% | Population Normal (%) [2]: 100% and 97% | Population Pyknosed Nuclei (%) [2]: 39% and 49% | Population Tubulin-Different-Phenotype (%) [2]: 62% and 73% | Population Apoptotic (%) [3]: 80% and 81% | Population Healthy Nuclei (%) [3]: 25% and 59% | Population Hoechst High Intensity Objects (%) [3]: 0% | Population Membrane Permeable-Phenotype (%) [3]: 0% and 6% | Population Mitochondria Different-Phenotype (%) [3]: 0% and 16% | Population Mitotic Cells (%) [3]: 20% and 18% | Population Normal (%) [3]: 100% | Population Pyknosed Nuclei (%) [3]: 31% and 29% | Population Tubulin-Different-Phenotype (%) [3]: 62% and 42% | Population Apoptotic (%) [4]: 90% and 92% | Population Healthy Nuclei (%) [4]: 31% and 20% | Population Hoechst High Intensity Objects (%) [4]: 0% and 2% | Population Membrane Permeable-Phenotype (%) [4]: 44% and 36% | Population Mitochondria Different-Phenotype (%) [4]: 66% and 72% | Population Mitotic Cells (%) [4]: 9% and 8% | Population Normal (%) [4]: 100% and 97% | Population Pyknosed Nuclei (%) [4]: 37% and 71% | Population Tubulin-Different-Phenotype (%) [4]: 55% and 83% | Population Apoptotic (%) [5]: 91% and 94% | Population Hoechst High Intensity Objects (%) [5]: 3% and 1% | Population Membrane Permeable-Phenotype (%) [5]: 50% and 21% | Population Mitochondria Different-Phenotype (%) [5]: 0% and 22% | Population Mitotic Cells (%) [5]: 8% and 5% | Population Normal (%) [5]: 96% and 98% | Population Pyknosed Nuclei (%) [5]: 37% and 47% | Population Tubulin-Different-Phenotype (%) [5]: 50% and 51% | Population Apoptotic (%) [6]: 97% and 81% | Population Healthy Nuclei (%) [6]: 12% and 15% | Population Hoechst High Intensity Objects (%) [6]: 1% and 2% | Population Membrane Permeable-Phenotype (%) [6]: 77% and 50% | Population Mitochondria Different-Phenotype (%) [6]: 77% and 50% | Population Normal (%) [6]: 98% and 97% | Population Pyknosed Nuclei (%) [6]: 81% and 28% | Population Tubulin-Different-Phenotype (%) [6]: 81% and 83%

COCCNC1CCC(Nc2cc(-c3csc(NCC4(C#N)CCOCC4)n3)c(Cl)cn2)CC1 (stereo not drawn)
Population Apoptotic (%) [1]: 45% and 87% | Population Fragmented Nuclei (%) [1]: 17% and 9% | Population Healthy Nuclei (%) [1]: 34% and 40% | Population Hoechst High Intensity Objects (%) [1]: 0% | Population Mitochondria Different-Phenotype (%) [1]: 7% | Population Normal (%) [1]: 100% and 99% | Population Pyknosed Nuclei (%) [1]: 48% and 49% | Population Tubulin-Different-Phenotype (%) [1]: 57% and 58% | Population Apoptotic (%) [2]: 83% and 89% | Population Fragmented Nuclei (%) [2]: 10% | Population Hoechst High Intensity Objects (%) [2]: 2% and 1% | Population Mitochondria Different-Phenotype (%) [2]: 40% and 66% | Population Mitotic Cells (%) [2]: 16% and 10% | Population Normal (%) [2]: 97% and 98% | Population Pyknosed Nuclei (%) [2]: 40% and 78% | Population Tubulin-Different-Phenotype (%) [2]: 50% | Population Apoptotic (%) [3]: 59% and 94% | Population Fragmented Nuclei (%) [3]: 13% and 9% | Population Healthy Nuclei (%) [3]: 25% and 26% | Population Hoechst High Intensity Objects (%) [3]: 0% and 3% | Population Membrane Permeable-Phenotype (%) [3]: 0% and 14% | Population Mitochondria Different-Phenotype (%) [3]: 0% and 11% | Population Normal (%) [3]: 100% and 96% | Population Pyknosed Nuclei (%) [3]: 61% and 63% | Population Tubulin-Different-Phenotype (%) [3]: 55% | Population Apoptotic (%) [4]: 91% | Population Fragmented Nuclei (%) [4]: 9% and 6% | Population Hoechst High Intensity Objects (%) [4]: 2% and 3% | Population Membrane Permeable-Phenotype (%) [4]: 0% and 20% | Population Mitochondria Different-Phenotype (%) [4]: 33% and 58% | Population Mitotic Cells (%) [4]: 8% | Population Normal (%) [4]: 97% and 96% | Population Pyknosed Nuclei (%) [4]: 84% and 60% | Population Tubulin-Different-Phenotype (%) [4]: 66% and 52% | Population Apoptotic (%) [5]: 98% and 78% | Population Fragmented Nuclei (%) [5]: 11% and 16% | Population Healthy Nuclei (%) [5]: 7% and 9% | Population Hoechst High Intensity Objects (%) [5]: 5% and 0% | Population Membrane Permeable-Phenotype (%) [5]: 53% and 66% | Population Mitochondria Different-Phenotype (%) [5]: 38% and 66% | Population Normal (%) [5]: 94% and 100% | Population Pyknosed Nuclei (%) [5]: 81% and 74% | Population Tubulin-Different-Phenotype (%) [5]: 69% and 100% | Population Apoptotic (%) [6]: 100% and 94% | Population Fragmented Nuclei (%) [6]: 9% and 5% | Population Healthy Nuclei (%) [6]: 6% and 16% | Population Hoechst High Intensity Objects (%) [6]: 2% and 3% | Population Membrane Permeable-Phenotype (%) [6]: 66% and 40% | Population Mitochondria Different-Phenotype (%) [6]: 66% and 80% | Population Mitotic Cells (%) [6]: 0% and 5% | Population Normal (%) [6]: 97% and 96% | Population Pyknosed Nuclei (%) [6]: 83% and 78% | Population Tubulin-Different-Phenotype (%) [6]: 66% and 72%
